Most compounds without a hit are left out; they make up all but 1.9% or so of the library.
M4 antag = blocks acetylcholine activation of human M4 receptor | CHO-hM4 cells, ACh EC80, Fluo-8 calcium fluorescence | inhibition, % at 3 µM | 0.73% of 360,000 active | AID 624125;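 active means inhibition above its plate's cutoff, the mean inhibition of sample wells plus 3 SD, cut at about 27% in these data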
Target sequence (P08173 whole entry, looked up): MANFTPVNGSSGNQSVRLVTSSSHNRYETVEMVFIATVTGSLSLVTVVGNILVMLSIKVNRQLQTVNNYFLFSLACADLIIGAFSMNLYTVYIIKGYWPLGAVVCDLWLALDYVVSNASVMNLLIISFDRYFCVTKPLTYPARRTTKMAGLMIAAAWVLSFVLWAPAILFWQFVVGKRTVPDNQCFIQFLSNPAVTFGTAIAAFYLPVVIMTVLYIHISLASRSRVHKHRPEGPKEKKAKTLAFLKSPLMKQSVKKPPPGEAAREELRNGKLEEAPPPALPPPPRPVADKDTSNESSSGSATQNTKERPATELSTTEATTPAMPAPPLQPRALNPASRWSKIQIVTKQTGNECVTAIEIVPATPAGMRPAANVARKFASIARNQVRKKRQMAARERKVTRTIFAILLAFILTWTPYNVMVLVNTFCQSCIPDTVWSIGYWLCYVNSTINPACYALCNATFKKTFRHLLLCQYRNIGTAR
M5 ag = agonists of human muscarinic M5 receptor (CHRM5). P08912. 0.19% of 360,000 active. CHO-K1 hM5 cells, Fluo-8 calcium fluorescence; 0% DMSO wells, 100% maximal acetylcholine response. AID 624037. activation, % at 3 µM;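 active means activation above the run's mean over test compounds plus 3 SD, cut at about 23% in these data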;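 further: signal is peak over basal fluorescence ratio across the kinetic read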
M4 ag = CHRM4 agonism in calcium assay. CHO-K1 hM4/Gqi5, Fluo-8 calcium fluorescence; vehicle 0%, full acetylcholine response 100%. AID 624127. 0.14% of 360,000 active. P08173. activation, % at 3 µM;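 active means activation above the run mean over all test wells plus 3 SD, cut at about 32% in these data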;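 further: peak over basal fluorescence ratio per well then scaled between controls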
M5 PAM = CHRM5 positive allosteric modulation; P08912; CHO-K1 hM5, Fluo-8 calcium, ACh EC20 PAM; 0% = ACh EC20, 100% = ACh EC100; activation, % at 3 µM; 0.3% of 360,000 active; AID 624038;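 active means activation above the run cutoff, the mean activation of all test compounds plus 3 SD, cut at about 18% in these data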
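Assay system – human M5 receptor in CHO-K1 cells · Read-out – % activation, ACh-normalized · Technique – Fluo-8 calcium fluorescence · Dosing – single-point, 3 µM nominal · Incubation – Fluo-8 loading 80 min at 37 °C plus 30 min room temperature · Repeats – singlicate, one well per test compound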
CHRM4 PAM = CHRM4 positive allosteric modulation; P08173; CHO-K1 hM4/Gqi5, Fluo-8 calcium fluorescence, ACh EC20; 0% = ACh EC20, 100% = maximal ACh; activation, % at 3 µM; 0.4% of 360,000 active; AID 624126;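 active means activation above its plate's cutoff, the mean activation of sample wells plus 3 SD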
M5 antag = CHRM5 antagonism in calcium assay | P08912 | CHO-hM5 cells, Fluo-8 calcium fluorescence, ACh EC80 | inhibition, % at 3 µM | 0.59% of 360,000 active;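 active means inhibition above a per-plate cutoff, the mean of that plate's test compounds plus 3 SD, cut at about 27% in these data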
Of the large screens only hits and unclear results are named; the others gave an inactive call.

C[N+]1(CCOC(=O)C2(c3ccccc3)CCCC2)CCCCC1	M4 antag 97, M5 antag 98
CN1CCc2cc3c(c4c2[C@H]1[C@H](O)c1ccccc1-4)OCO3	none
CC(C)n1nnnc1C1c2ccccc2C(=O)N1C1CC1 (stereo not drawn)	none
O=C(Nc1cccc(C(F)(F)F)c1)Nc1ccc(N2CCCC2)c(S(=O)(=O)Nc2ccccc2Cl)c1	M5 antag 28
COc1ccc(C(=O)Nc2ccc(S(=O)(=O)N3CCc4ccccc43)cc2)cc1	M4 antag 41.5
COC(=O)c1ccccc1-c1c2ccc(=N)cc-2oc2cc(N)ccc12	M4 antag 101, M5 ag active, M4 ag active, M5 antag 101
NS(=O)(=O)c1ccc(NC(=O)/C=C/c2cn(-c3ccccc3)nc2-c2cccc(Cl)c2)cc1	none
CC(C)CN(C(=O)CSc1nc2ccccc2c(=O)[nH]1)c1c(N)n(CC(C)C)c(=O)[nH]c1=O	CHRM4 PAM 24
CCOC(=O)c1oc2ccc(CNCCO)c(Cl)c2c1C	none
CCNC(=O)c1cc2c(c(-c3cccc(-c4cc5ccccc5o4)c3)n1)[C@H](CCO)N(C(=O)NC(C)C)C2	M4 antag 29
Cc1cccc(OCc2nnc3n2CCCCC3)c1	M5 PAM 35.8, M5 antag 31.3
CCOC(=O)c1cc(C#N)c(N2CCN(c3ccc(OC)cc3)CC2)[nH]c1=O	M5 PAM 26
COc1ccc(-c2cc(C(N)=O)nc(N3CCCCCC3)n2)cc1	CHRM4 PAM 27.8
COC(=O)[C@H]1C[C@@]2(O)CN(S(=O)(=O)c3ccc(C)cc3)C[C@@]2(OC(=O)NC2CCCC2)C[C@H]1C(=O)OC	none
Nc1[nH]c2cc([N+](=O)[O-])ccc2c1-c1ccccn1	M5 ag 26.0, M4 ag 54.3, M5 antag 31.7
O=P(CCO)(c1ccccc1)c1ccccc1	none
CCOc1cc(C(=O)N(C)Cc2cc3cc(OC)ccc3[nH]c2=O)cc(OCC)c1OCC	CHRM4 PAM 30
CCC1CCCCN1CCCNC(=O)CSc1nc2nc(C)c(Cc3ccccc3)c(C)n2n1 (stereo not drawn)	none
COc1ccc(NC(=O)c2sc3nc(C)cc(C)c3c2N)cc1	none
Cc1cc(C(=O)COC(=O)c2cc(Cl)ccc2N)c(C)n1Cc1ccco1	CHRM4 PAM 19
O=c1nc(SCc2c(F)cccc2Cl)nc(-c2ccc(Cl)cc2)[nH]1	CHRM4 PAM 38.6
CCC[N+]1(CC#CC(O)(c2ccccc2)C2CCCCC2)CCCCC1 (stereo not drawn)	M4 antag 97, M5 antag 99
O=[N+]([O-])c1ccccc1/C=N/NC1=NCCN1	M5 PAM 19
CC1=C([N+](=O)[O-])C(c2ccc(Cl)cc2)NC(=O)N1C (stereo not drawn)	none
O=C(CCN1CCOCC1)NNC(=O)c1ccc([N+](=O)[O-])cc1[N+](=O)[O-]	none
Cc1ccc(S(=O)(=O)c2ccc(C)cc2)cc1	none
COc1ccc(C(=O)Nc2nc(-c3ccccn3)cs2)cc1S(=O)(=O)N1CCOCC1	none
COC(=O)C[C@H]1C=C[C@H](NC(=O)Nc2ccccc2OC)[C@@H](CO)O1	none
Cc1cccc(C)c1OCC(=O)N(Cc1ccco1)C1CCS(=O)(=O)C1 (stereo not drawn)	M4 ag 32.3
N#Cc1cc2ccccc2nc1SCc1ccccn1	M4 ag 52
CC[N+](CC)(CC#Cc1ccccc1)CC#Cc1ccccc1	M5 antag 31
COc1cc(-c2ccc(N3C(c4ccsc4)=Cc4ccc(F)cc4C3c3c[nH]c4ccc(C#N)cc34)cc2)cc(OC)c1OC (stereo not drawn)	none
COCCN1CCN(C(=O)c2cc(COc3cc(C)ccc3C)on2)CC1	none
CCN(CC)CCCN(C(=O)c1cccs1)c1nc(-c2ccc(OC)cc2)cs1	none
C=CCN(c1ccccc1OC)S(=O)(=O)c1cccc(C(=O)OCC(=O)c2c(N)n(C)c(=O)n(C)c2=O)c1	M5 antag 27
CCOc1ccccc1C(=O)N(C)Cc1cc2cc(OC)ccc2[nH]c1=O	none
